Assay results: ChEMBL document CHEMBL1811786, “Identification of MK-5710 ((8aS)-8a-methyl-1,3-dioxo-2-[(1S,2R)-2-phenylcyclo- propyl]-N-(1-phenyl-1H-pyrazol-5-yl)hexahydro-imidazo[1,5-a]pyrazine-7(1H)-carboxamide), a potent smoothened antagonist for use in Hedgehog pathway dependent malignancies, part 2” (Bioorg Med Chem Lett, 2011)
One block for each molecule: values may come before it. The source made the active and inactive calls. No cut-off for these calls is given here.

Tests used:
[1] = Half life in rat; type: ADME, organism-based; conditions: in vivo
Protein smoothened [2] = target: T1, Protein smoothened (Homo sapiens, UniProt Q99835); experiment: Displacement of BODIPY-cyclopamine from human Smo expressed in HEK293 cells in presence of 2% fetal calf serum; type: cell-based
Summary of the method: (§1)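 Competition binding: displacement of fluorescently labeled bodipy-cyclopamine from recombinant human Smo expressed in HEK-293 cells. Run in 2% fetal calf serum and, separately, in 20% normal human serum. IC50 values are means of at least five experiments.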

[3] = Volume of distribution at steady state in rat; type: ADME, organism-based; conditions: in vivo, read-out: Vdss
Rattus norvegicus = organism: Rattus norvegicus; experiment: Clearance in rat; type: ADME, organism-based; conditions: in vivo
Protein smoothened [4] = target: T1, Protein smoothened; experiment: Displacement of BODIPY-cyclopamine from human Smo expressed in HEK293 cells in presence of 20% normal human serum; type: cell-based; summary of the method: as §1
[5] = Volume of distribution at steady state in dog; type: ADME, organism-based, Canis lupus familiaris; conditions: in vivo, read-out: Vdss
Canis familiaris = organism: Canis familiaris; experiment: Clearance in dog; type: ADME, organism-based, Canis lupus familiaris; conditions: in vivo
[6] = Oral bioavailability in dog; type: ADME, organism-based, Canis lupus familiaris; conditions: in vivo
[7] = Oral bioavailability in rat; type: ADME, organism-based; conditions: in vivo
[8] = Half life in dog; type: ADME, organism-based, Canis lupus familiaris; conditions: in vivo
[9] = Antiproliferative activity against irradiated Ptch +/- mouse medulloblastoma cells; type: functional; conditions: Medulloblastoma cell, light or radiation study
Summary of the method: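 Proliferation of irradiated Ptch +/- mouse medulloblastoma cells, which depend on the Hh pathway; readout reported as CC50.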

Medulloblastoma cell [10] = experiment: Antitumor activity against primary mouse medulloblastoma allograft model assessed as tumor growth inhibition at 80 mg/kg, po bid for 3 weeks; type: functional, organism-based; set-up: dose 80 mg/kg
Summary of the method: (§2)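 Primary mouse medulloblastoma allograft, subcutaneous. Mice randomized when tumors averaged 400 mm³. Oral dosing for 3 weeks, bid at 40, 80, 120 or 160 mg/kg, or 80 mg/kg qd. Compound given as a suspension in 0.24% SDS/0.5% Methocel, with a BID vehicle control. Tumor volume tracked over days; body weight, physical signs and mortality monitored.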

Medulloblastoma cell [11] = experiment: Antitumor activity against primary mouse medulloblastoma allograft model assessed as tumor growth inhibition at 160 mg/kg, po bid for 3 weeks; type: functional, organism-based; set-up: dose 160 mg/kg; summary of the method: as §2
Mus musculus [12] = experiment: Inhibition of Shh pathway in mouse medulloblastoma allograft model assessed as reduction in tumor Gli-1 mRNA expression at 80 mg/kg, po administered as single dose measured after 4 to 12 hrs; type: functional
Summary of the method: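 Tumor-bearing medulloblastoma mice given a single oral 80 mg/kg dose. Tumor biopsies taken at timepoints up to 24 h; Hh-pathway inhibition measured as reduction of Gli-1 mRNA.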

[13] = AUC in mouse at 40 mg/kg, po; type: ADME, organism-based; set-up: dose 40 mg/kg, route oral; conditions: plasma
Medulloblastoma cell [14] = experiment: Antitumor activity against primary mouse medulloblastoma allograft model assessed as tumor growth inhibition at 120 mg/kg, po bid for 3 weeks; type: functional, organism-based; set-up: dose 120 mg/kg; summary of the method: as §2
Mus musculus [15] = experiment: Toxicity in mouse medulloblastoma allograft model assessed as mortality at 160 mg/kg, po bid for 3 weeks; type: organism-based; set-up: dose 160 mg/kg, route oral; conditions: in vivo, 504 h
Summary of the method: (§3)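 Primary mouse medulloblastoma allografts grown subcutaneously; mice were randomized once tumors averaged 400 mm³. The compound was given orally as a suspension in 0.24% SDS/0.5% Methocel, either bid for 3 weeks or 80 mg/kg qd. Tolerability was monitored by body-weight loss, visible physical signs and mortality.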

Medulloblastoma cell [16] = experiment: Antitumor activity against primary mouse medulloblastoma allograft model assessed as tumor growth inhibition at 80 mg/kg, po qd for 3 weeks; type: functional, organism-based; set-up: dose 80 mg/kg; summary of the method: as §2
Mus musculus [17] = experiment: Toxicity in mouse medulloblastoma allograft model assessed as body weight loss at 160 mg/kg, po bid for 3 weeks; type: organism-based; set-up: dose 160 mg/kg, route oral; conditions: in vivo, 504 h; summary of the method: as §2
Mus musculus [18] = experiment: Toxicity in mouse medulloblastoma allograft model assessed as visible physical signs at 80 mg/kg, po bid for 3 weeks; type: organism-based; set-up: dose 80 mg/kg, route oral; conditions: in vivo, 504 h; summary of the method: as §3
Mus musculus [19] = experiment: Toxicity in mouse medulloblastoma allograft model assessed as mortality at 120 mg/kg, po bid for 3 weeks; type: organism-based; set-up: dose 120 mg/kg, route oral; conditions: in vivo, 504 h; summary of the method: as §3
Mus musculus [20] = experiment: Toxicity in mouse medulloblastoma allograft model assessed as visible physical signs at 80 mg/kg, po qd for 3 weeks; type: organism-based; set-up: dose 80 mg/kg, route oral; conditions: in vivo, 504 h; summary of the method: as §3
[21] = AUC in mouse at 80 mg/kg, po; type: ADME, organism-based; set-up: dose 80 mg/kg, route oral; conditions: plasma
Mus musculus [22] = experiment: Toxicity in mouse medulloblastoma allograft model assessed as visible physical signs at 120 mg/kg, po bid for 3 weeks; type: organism-based; set-up: dose 120 mg/kg, route oral; conditions: in vivo, 504 h; summary of the method: as §3
Mus musculus [23] = experiment: Toxicity in mouse medulloblastoma allograft model assessed as mortality at 80 mg/kg, po bid for 3 weeks; type: organism-based; set-up: dose 80 mg/kg, route oral; conditions: in vivo, 504 h; summary of the method: as §3
Mus musculus [24] = experiment: Toxicity in mouse medulloblastoma allograft model assessed as mortality at 80 mg/kg, po qd for 3 weeks; type: organism-based; set-up: dose 80 mg/kg, route oral; conditions: in vivo, 504 h; summary of the method: as §3
[25] = AUC in mouse at 160 mg/kg, po; type: ADME, organism-based; set-up: dose 160 mg/kg, route oral; conditions: plasma
Mus musculus [26] = experiment: Toxicity in mouse medulloblastoma allograft model assessed as visible physical signs at 160 mg/kg, po bid for 3 weeks; type: organism-based; set-up: dose 160 mg/kg, route oral; conditions: in vivo, 504 h; summary of the method: as §3
Medulloblastoma cell [27] = experiment: Antitumor activity against primary mouse medulloblastoma allograft model assessed as tumor growth inhibition at 40 mg/kg, po bid for 3 weeks; type: functional, organism-based; set-up: dose 40 mg/kg; summary of the method: as §2
[28] = Plasma protein binding in human assessed as unbound fraction; type: ADME, cell-free
Mus musculus [29] = experiment: Toxicity in mouse medulloblastoma allograft model assessed as body weight loss at 80 mg/kg, po bid for 3 weeks; type: organism-based; set-up: dose 80 mg/kg, route oral; conditions: in vivo, 504 h; summary of the method: as §2
Mus musculus [30] = experiment: Toxicity in mouse medulloblastoma allograft model assessed as body weight loss at 40 mg/kg, po bid for 3 weeks; type: organism-based; set-up: dose 40 mg/kg, route oral; conditions: in vivo, 504 h; summary of the method: as §2
Mus musculus [31] = experiment: Toxicity in mouse medulloblastoma allograft model assessed as body weight loss at 80 mg/kg, po qd for 3 weeks; type: organism-based; set-up: dose 80 mg/kg, route oral; conditions: in vivo, 504 h; summary of the method: as §2
Mus musculus [32] = experiment: Toxicity in mouse medulloblastoma allograft model assessed as visible physical signs at 40 mg/kg, po bid for 3 weeks; type: organism-based; set-up: dose 40 mg/kg, route oral; conditions: in vivo, 504 h; summary of the method: as §3
Mus musculus [33] = experiment: Toxicity in mouse medulloblastoma allograft model assessed as mortality at 40 mg/kg, po bid for 3 weeks; type: organism-based; set-up: dose 40 mg/kg, route oral; conditions: in vivo, 504 h; summary of the method: as §3
Mus musculus [34] = experiment: Toxicity in mouse medulloblastoma allograft model assessed as body weight loss at 120 mg/kg, po bid for 3 weeks; type: organism-based; set-up: dose 120 mg/kg, route oral; conditions: in vivo, 504 h; summary of the method: as §2

T1 sequence (Q99835 whole entry): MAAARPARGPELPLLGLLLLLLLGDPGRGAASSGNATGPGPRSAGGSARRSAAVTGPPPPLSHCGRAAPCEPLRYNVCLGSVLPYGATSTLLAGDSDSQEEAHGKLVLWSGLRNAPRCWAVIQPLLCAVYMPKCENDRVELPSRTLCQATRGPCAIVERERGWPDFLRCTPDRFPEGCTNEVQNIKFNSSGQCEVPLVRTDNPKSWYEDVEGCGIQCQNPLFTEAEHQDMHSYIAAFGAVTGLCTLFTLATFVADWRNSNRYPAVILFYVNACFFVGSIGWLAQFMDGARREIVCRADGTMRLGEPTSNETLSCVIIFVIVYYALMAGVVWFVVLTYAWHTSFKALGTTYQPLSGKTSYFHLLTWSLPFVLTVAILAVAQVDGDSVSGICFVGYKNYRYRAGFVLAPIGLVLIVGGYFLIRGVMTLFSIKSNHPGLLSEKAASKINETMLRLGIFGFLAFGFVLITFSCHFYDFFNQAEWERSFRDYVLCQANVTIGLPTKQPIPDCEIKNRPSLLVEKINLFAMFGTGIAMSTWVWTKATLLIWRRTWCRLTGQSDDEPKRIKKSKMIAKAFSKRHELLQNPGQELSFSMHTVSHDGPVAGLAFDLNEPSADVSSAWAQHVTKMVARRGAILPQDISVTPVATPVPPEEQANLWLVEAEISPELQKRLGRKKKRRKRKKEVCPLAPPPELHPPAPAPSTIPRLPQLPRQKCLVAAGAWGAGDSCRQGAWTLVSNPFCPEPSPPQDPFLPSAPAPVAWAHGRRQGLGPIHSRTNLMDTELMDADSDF

Compound: CN(C)C(=O)c1cc(Cl)c(NC(=O)N2CCN3C(=O)N([C@H]4C[C@@H]4c4ccccc4)C(=O)[C@@H]3C2)c(Cl)c1
half-life [1]: 0.6 h | IC50 (Protein smoothened [2]): 77 nM | Vd [3]: 2.1 L/kg | clearance (Rattus norvegicus): 41 mL/min/kg | IC50 (Protein smoothened [4]): 120 nM

Compound: O=C(Nc1ccnn1-c1ccccc1)N1CCN2C(=O)N([C@H]3C[C@@H]3c3ccccc3)C(=O)[C@@H]2C1
Vd [5]: 1 L/kg | growth inhibition (GI) (Medulloblastoma cell [10]): Active | growth inhibition (GI) (Medulloblastoma cell [11]): Active | clearance (Canis familiaris): 5.5 mL/min/kg | inhibition in vivo at 80 mg/kg (Mus musculus [12]): > 80% | half-life [1]: 1.3 h | bioavailability [6]: 82% | AUC [13]: 6.4 µM·h | bioavailability [7]: 88% | growth inhibition (GI) (Medulloblastoma cell [14]): Active | Activity (Mus musculus [15]): Non-toxic | growth inhibition (GI) (Medulloblastoma cell [16]): Active | Activity (Mus musculus [17]): < 10% | IC50 (Protein smoothened [2]): 15 nM | Activity (Mus musculus [18]): Non-toxic | Activity (Mus musculus [19]): Non-toxic | Activity (Mus musculus [20]): Non-toxic | half-life [8]: 2.5 h | AUC [21]: 15 µM·h | Activity (Mus musculus [22]): Non-toxic | Activity (Mus musculus [23]): Non-toxic | Activity (Mus musculus [24]): Non-toxic | Vd [3]: 2.9 L/kg | AUC [25]: 24 µM·h | clearance (Rattus norvegicus): 43 mL/min/kg | Activity (Mus musculus [26]): Non-toxic | IC50 (Protein smoothened [4]): 18 nM | growth inhibition (GI) (Medulloblastoma cell [27]): Active | fraction unbound [28]: 0.17 | Activity (Mus musculus [29]): < 10% | Activity (Mus musculus [30]): < 10% | Activity (Mus musculus [31]): < 10% | Activity (Mus musculus [32]): Non-toxic | Activity (Mus musculus [33]): Non-toxic | Activity (Mus musculus [34]): < 10%

Compound: CS(=O)(=O)c1cc(Cl)c(NC(=O)N2CCN3C(=O)N([C@H]4C[C@@H]4c4ccccc4)C(=O)[C@@H]3C2)c(Cl)c1
Vd [5]: 0.3 L/kg | clearance (Canis familiaris): 1.7 mL/min/kg | half-life [1]: 3.2 h | bioavailability [7]: 74% | IC50 (Protein smoothened [2]): 42 nM | half-life [8]: 1 h | Vd [3]: 0.6 L/kg | clearance (Rattus norvegicus): 5 mL/min/kg | IC50 (Protein smoothened [4]): 68 nM

Compound: C[C@]12CN(C(=O)Nc3ccccc3-c3ccccc3)CCN1C(=O)N([C@H]1C[C@@H]1c1ccccc1)C2=O
IC50 (Protein smoothened [2]): 1200 nM | IC50 (Protein smoothened [4]): 1600 nM

Compound: O=C(Nc1ccnn1-c1cccc(F)c1)N1CCN2C(=O)N([C@H]3C[C@@H]3c3ccccc3)C(=O)[C@@H]2C1
IC50 (Protein smoothened [2]): 7 nM | IC50 (Protein smoothened [4]): 9 nM

Compound: N#Cc1cc(Cl)c(NC(=O)N2CCN3C(=O)N([C@H]4C[C@@H]4c4ccccc4)C(=O)[C@@H]3C2)c(Cl)c1
half-life [1]: 5.4 h | bioavailability [7]: 56% | IC50 (Protein smoothened [2]): 100 nM | Vd [3]: 0.5 L/kg | clearance (Rattus norvegicus): 2 mL/min/kg | IC50 (Protein smoothened [4]): 450 nM

More lines, main results first:

Vd [5]: 2.5 L/kg | clearance (Canis familiaris): 4 mL/min/kg | half-life [1]: 2.2 h | bioavailability [6]: 97% | bioavailability [7]: 30% | IC50 (Protein smoothened [2]): 230 nM | half-life [8]: 10 h | Vd [3]: 8 L/kg | clearance (Rattus norvegicus): 46 mL/min/kg | IC50 (Protein smoothened [4]): 690 nM
Compound: O=C(Nc1cccc(Cl)c1Cl)N1CCN2C(=O)N([C@H]3C[C@@H]3c3ccccc3)C(=O)[C@@H]2C1
CC50 [9]: 12 nM

IC50 (Protein smoothened [2]): 48 nM
Compound: O=C(Nc1ccccc1-c1ccccc1)N1CCN2C(=O)N(C3CC3c3ccccc3)C(=O)C2C1 (stereo in doubt; 3)

half-life [1]: 1.3 h | IC50 (Protein smoothened [2]): 4 nM | Vd [3]: 4.1 L/kg | clearance (Rattus norvegicus): 54 mL/min/kg | IC50 (Protein smoothened [4]): 15 nM
Compound: O=C(Nc1cccnc1-c1cccc(Cl)c1)N1CCN2C(=O)N([C@H]3C[C@@H]3c3ccccc3)C(=O)[C@@H]2C1

half-life [1]: 4.9 h | bioavailability [7]: 31% | IC50 (Protein smoothened [2]): 12 nM | Vd [3]: 6.7 L/kg | clearance (Rattus norvegicus): 54 mL/min/kg | IC50 (Protein smoothened [4]): 12 nM
Compound: O=C(Nc1cccnc1-c1ccccc1)N1CCN2C(=O)N([C@H]3C[C@@H]3c3ccccc3)C(=O)[C@@H]2C1

IC50 (Protein smoothened [2]): 35 nM
Compound: O=C(Nc1ccccc1-c1ccccc1)N1CCN2C(=O)N(C3CC3c3ccccc3)C(=O)C2C1 (stereo in doubt; 6)
